This note sets out measurements from publication PMC7950731 (Cell reports, 2019).

What all share (experiment): TR-FRET of indisulam-induced ternary complex
What all share (assay type): binding

The target in assay [1] is DCAF15 (Homo sapiens, UniProt Q14498+Q66K64). An outline of the steps: (§1)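 Purified His-DCAF15–DDB1–DDA1 (SF9 co-expression) and RBM39 aa 250–330-3xFLAG (E. coli, His tag TEV-cleaved), each 0.1 μM final, with 1 nM Eu-anti-6xHis donor and 5 ng/μL anti-FLAG-XL665 acceptor. Test compound titrated, 5 min at room temperature. Excitation 360 nm; 665/620 nm ratio. Run in triplicate; EC50 from four-parameter fit.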

The target in assay [2] is RBM39 (Homo sapiens, UniProt Q14498+Q66K64). An outline of the steps: as §1
The target of assay [3] is RBM23 (Homo sapiens, UniProt Q66K64+Q86U06).

Each structure is given as a SMILES string.

Turning to `NS(=O)(=O)c1ccc(S(=O)(=O)Nc2cccc3c(Cl)c[nH]c23)cc1` [indisulam], the EC50 came to 2.27 µM in assay [1], 2.27 µM in assay [2] and 2.58 µM in assay [3].
